Experimental data published in ChEMBL document CHEMBL4270643, “Structure-based drug design: Synthesis and biological evaluation of quinazolin-4-amine derivatives as selective Aurora A kinase inhibitors” (Eur J Med Chem, 2018).
Active and inactive are the calls of the source. The rule behind the calls is not given here.

Columns and labels:
Aurora kinase A = molecular target: T1, Aurora kinase A (Homo sapiens, UniProt O14965); test: Inhibition of Aurora A (unknown origin) using FAM-labelled peptide as substrate pretreated for 10 mins followed by substrate addition and measured after 60 mins by fluorescence assay
T1 sequence (O14965 whole entry): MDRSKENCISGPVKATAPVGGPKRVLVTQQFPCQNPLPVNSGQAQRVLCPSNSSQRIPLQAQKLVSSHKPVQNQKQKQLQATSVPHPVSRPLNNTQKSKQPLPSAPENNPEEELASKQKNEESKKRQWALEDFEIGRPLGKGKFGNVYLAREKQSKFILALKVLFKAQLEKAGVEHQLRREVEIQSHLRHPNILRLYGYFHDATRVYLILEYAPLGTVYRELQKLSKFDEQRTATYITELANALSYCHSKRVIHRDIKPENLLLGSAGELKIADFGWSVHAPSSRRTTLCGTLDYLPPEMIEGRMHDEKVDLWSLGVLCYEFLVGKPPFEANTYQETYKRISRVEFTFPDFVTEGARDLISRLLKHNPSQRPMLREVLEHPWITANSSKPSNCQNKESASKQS
In short: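 Kinase IC50 values are the mean of at least two independent experiments; selectivity is the Aurora A/B ratio of these IC50s.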

K562 = test: Antiproliferative activity against human K562 cells after 48 hrs by CCK8 assay; type: functional, cell-based; conditions: Homo sapiens, K562, 48 h; read-out: IC50
MCF7 = test: Antiproliferative activity against human MCF7 cells after 48 hrs by CCK8 assay; type: functional, cell-based; conditions: Homo sapiens, MCF7, 48 h; read-out: IC50
SK-BR-3 = test: Antiproliferative activity against human SKBR3 cells after 48 hrs by CCK8 assay; type: functional, cell-based; conditions: Homo sapiens, SK-BR-3, 48 h; read-out: IC50
[1] = molecular target: T2, Aurora kinase A (Homo sapiens) (UniProt O14965); test: Inhibition of Aurora A phosphorylation at Thr288 residue in human 293T cells at 1 to 2 uM after 24 hrs by western blot analysis; type: cell-based
T2 sequence (whole entry): T1 sequence (O14965 whole entry)
In short: (§1)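 293T cells treated 24 h with increasing doses or 0.1% DMSO control; lysates probed by Western blot for p-Aurora A (Thr288) and p-histone H3 (Ser10), with GAPDH as loading control.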

[2] = molecular target: T2, Aurora kinase A (Homo sapiens); test: Inhibition of Aurora A phosphorylation at Thr288 residue in human 293T cells at 1 uM after 24 hrs by western blot analysis; type: cell-based; in short: as §1
MDA-MB-231 [3] = test: Induction of morphological changes in human MDA-MB-231 cells assessed as defects in chromosomal alignment at 1 uM by DAPI staining based microscopic analysis; type: functional, cell-based
In short: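 MDA-MB-231 cells incubated 24 h with 1 µM compound or 0.1% DMSO; immunofluorescence imaging of centrosomes, spindles and nuclei at ×1000 to score spindle polarity and chromosome alignment at the metaphase plate.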

MDA-MB-231 [4] = test: Inhibition of colony formation in human MDA-MB-231 cells assessed as reduction in number of colonies at 3 uM after 7 days by crystal violet staining based assay; type: functional, cell-based
In short: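 Colony formation of MDA-MB-231 cells grown 7 days with 3 µM compound or 0.1% DMSO; colony numbers counted and compared against control.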

MDA-MB-231 [5] = test: Antitumor activity against human MDA-MB-231 cells xenografted in BALB/c athymic nude mouse assessed as reduction in tumor size at 30 mg/kg, ig administered every 2 days for 18 days; type: functional, organism-based
In short: (§2)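 Nude mice with established MDA-MB-231 xenografts dosed intragastrically every 2 days for 18 days; vehicle control group; n=4 per group. Tumor volume estimated over time and compared by two-way repeated-measures ANOVA; dissected tumors weighed at end. Data as mean ±SD.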

MDA-MB-231 [6] = test: Antitumor activity against human MDA-MB-231 cells xenografted in BALB/c athymic nude mouse assessed as tumor growth inhibition at 30 mg/kg, ig administered every 2 days for 18 days relative to control; type: functional; conditions: MDA-MB-231, po, read-out: TGI; in short: as §2
Mus musculus [7] = test: Toxicity in BALB/c athymic nude mouse xenografted with human MDA-MB-231 cells assessed as effect on spleen weight at 30 mg/kg, ig administered every 2 days for 18 days measured post last dose; type: organism-based; conditions: in vivo, po
In short: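 Xenograft-bearing nude mice dosed intragastrically every 2 days for 18 days; body weight tracked throughout. After treatment ended, liver, lung, kidney and spleen weighed in untreated, vehicle and dosed groups; unpaired two-tailed t-test; mean ±SD, n=4.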

Mus musculus [8] = test: Toxicity in BALB/c athymic nude mouse xenografted with human MDA-MB-231 cells assessed as effect on HCT level at 30 mg/kg, ig administered every 2 days for 18 days measured post last dose; type: organism-based; conditions: in vivo, po
In short: (§3)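 After the 18-day intragastric course (every 2 days), blood cell counts taken from untreated, vehicle and dosed mice; groups compared by unpaired two-tailed t-test; mean ±SD, n=4.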

Mus musculus [9] = test: Toxicity in BALB/c athymic nude mouse xenografted with human MDA-MB-231 cells assessed as effect on PLT level at 30 mg/kg, ig administered every 2 days for 18 days measured post last dose; type: organism-based; conditions: in vivo, po; in short: as §3

CCOC(=O)C1CCN(c2ccc3c(Nc4cc(C)[nH]n4)nc(-c4ccccc4)nc3c2)CC1 showed an IC50 (Aurora kinase A) of 38 nM, an IC50 (K562) of 1090 nM and an IC50 (MCF7) of 2230 nM. For the same compound, the IC50 (SK-BR-3) was 2400 nM, the inhibition [1] was “Active” and the inhibition [2] was “Active”. The Activity (MDA-MB-231 [3]) was “Active”, the Activity (MDA-MB-231 [4]) was “Active” and the Activity (MDA-MB-231 [5]) was “Active”. The inhibition in vivo at 30 mg/kg (MDA-MB-231 [6]) was 45%, the Activity (Mus musculus [7]) was “Non-Toxic” and the Activity (Mus musculus [8]) was “Non-Toxic”. The Activity (Mus musculus [9]) was “Non-Toxic”.
